Assay results as given in ChEMBL document CHEMBL1138697, “Development of a new class of potential antiatherosclerosis agents: NO-donor antioxidants” (Bioorg Med Chem Lett, 2004).

Columns and labels:
[1] = organism: Rattus norvegicus; test: Tested for inhibition of ferrous salt/ascorbate induced lipidic peroxidation of membrane lipid of rat hepatocytes; format: functional; conditions: Hepatocyte
Method in brief: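 Rat liver microsomes (male Wistar, 200-250 g) were prepared by differential centrifugation and used at 2 mg prot/mL. Incubation was at 37°C, pH 7.4, Tris-HCl/KCl, with 100 μM ascorbate and compounds in DMSO (≤5%). TBARS were read at 543 nm against an MDA standard, using the 30-min plateau. IC50 came from % inhibition vs control by non-linear regression.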

[2] = organism: Rattus norvegicus; test: Vasodilating activity in rat aorta strip in absence of 1H-[1,2,4]oxadiazolo[4,3-a]quinoxalin-1-one (ODQ); format: functional, organism-based
Method in brief: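 Rat aortic strips were precontracted with 1 μM L-phenylephrine and relaxation was measured. The method follows an earlier published procedure with minor changes.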

[3] = organism: Rattus norvegicus; test: Vasodilating activity in rat aorta strip in presence of 1H-[1,2,4]oxadiazolo[4,3-a]quinoxalin-1-one (ODQ); format: functional, organism-based
Method in brief: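 Rat aortic strips were precontracted with 1 μM L-phenylephrine. ODQ 1 μM was added to the bath at least 5 min before contraction, in a separate series of experiments, and relaxation was then measured.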

| Compound | IC50 [1] [µM] | EC50 [2] [µM] | EC50 [3] [µM] |
| --- | --- | --- | --- |
| CC(C)(C)c1cc(CCCOc2no[n+]([O-])c2S(=O)(=O)c2ccccc2)cc(C(C)(C)C)c1O | 2 | 0.11 | 4.8 |
| CC(C)(C)c1cc(CCCO[N+](=O)[O-])cc(C(C)(C)C)c1O | 2 | 40 |  |
| Cc1c(C)c2c(c(C)c1O)CCC(C)(COCCCO[N+](=O)[O-])O2 (stereo unspecified) | 0.15 | 1.2 |  |
| O=[N+]([O-])OCCCc1ccc(O)cc1 | 143 | 1 |  |
| O=S(=O)(c1ccccc1)c1c(OCCCc2ccc(O)cc2)no[n+]1[O-] | 47 | 0.01 | 0.36 |
| Cc1c(C)c2c(c(C)c1O)CCC(C)(COc1no[n+]([O-])c1S(=O)(=O)c1ccccc1)O2 (stereo unspecified) | 0.49 | 0.04 | 0.67 |
| CCOc1no[n+]([O-])c1S(=O)(=O)c1ccccc1 | 110 | 0.01 | 1.2 |
| Cc1c(C)c2c(c(C)c1O)CCC(C)(C)O2 [APC-100] | 0.17 |  |  |
| Cc1cc(C(C)(C)C)c(O)c(C(C)(C)C)c1 [BUTYLATED HYDROXYTOLUENE] | 1.7 |  |  |
| Cc1ccc(O)cc1 [p-CRESOL] | 290 |  |  |
